Assay results from PMC9306447 (Clinical Cancer Research, 2022).
“And” between values parts separate entries of the source, which are not always exact repeats. Equal values may be shown once. Read-outs that look alike come from different tables or passages of the source.

Assays:
[1] = Fraction unbound in brain tumor tissue by equilibrium dialysis; assay type: in vitro ADME, human; details: for Fraction unbound EN: enhancing tumor tissue; for Fraction unbound NE: nonenhancing tumor tissue
Procedure, shortened: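 Patients with brain metastasis or recurrent glioblastoma took the test compound orally for 10 days: 750 mg/day fasted or 450 mg/day with food. Tumor was resected 2 to 4, 6 to 8 or 23 to 25 h after the 10th dose. Regions were gadolinium-enhancing or, for glioblastoma, also nonenhancing, defined by preoperative MRI and intraoperative neuronavigation. Fraction unbound was measured by equilibrium dialysis, with total drug by LC-MS/MS.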

[2] = Clinical safety, adverse events graded by CTCAE; assay type: in vivo, human; details: 10 patients
FAK = details: read-out: biochemical IC50; cited from earlier work
[3] = daily dose; cited from earlier work
[4] = tested on: ALK(+) NSCLC with brain metastases; details: across all four arms of ASCEND-7; cited from earlier work
human plasma proteins = experiment: Fraction unbound in plasma by equilibrium dialysis; assay type: in vitro ADME; details: patient plasma; median and range
Procedure, shortened: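 Patient plasma came from subjects dosed orally with the test compound for 10 days (750 mg/day fasted or 450 mg/day fed). Blood was sampled on day 9 and intraoperatively, centrifuged at 4°C, 1,500 g for 10 min, and the plasma stored at −80°C. Fraction unbound was measured by equilibrium dialysis; unbound concentration is total concentration (LC-MS/MS) times fraction unbound.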

[5] = tested on: ALK(+) NSCLC brain metastases; details: ASCEND-1, cited from earlier work
[6] = Ceritinib concentrations in brain tumor and CSF and extent of CNS penetration; assay type: in vivo, human; details: for Total drug tumor conc. EN / Unbound drug tumor conc. EN: enhancing tumor; for Total drug tumor conc. NE / Unbound drug tumor conc. NE: nonenhancing tumor
[7] = Steady-state plasma PK of total and unbound ceritinib; assay type: in vivo, human; details: for Css,max / Tss,max: plasma
IGF1R = details: read-out: biochemical IC50; cited from earlier work
[8] = individual patients 7, 9, 13 (resection 6–8 h)
[9] = individual patients 8, 14 (resection 23–25 h)
[10] = median (range given) of patients
[11] = mean of patients, all time points
[12] = median of patients, all time points
[13] = individual patients 7, 9, 13, 6–8 h after 10th dose, 450 mg/day
[14] = individual patients 8, 14, 23–25 h after 10th dose, 450 mg/day
[15] = individual patients 5, 11, 2–4 h after 10th dose, 450 mg/day
[16] = total ceritinib, arithmetic mean of 10 patients (750 or 450 mg/day)
[17] = total ceritinib, geometric mean of 10 patients (750 or 450 mg/day)
[18] = unbound ceritinib, arithmetic mean of 10 patients (750 or 450 mg/day)
[19] = unbound ceritinib, geometric mean of 10 patients (750 or 450 mg/day)

Cc1cc(Nc2ncc(Cl)c(Nc3ccccc3S(=O)(=O)C(C)C)n2)c(OC(C)C)cc1C1CCNCC1 [ceritinib, 5-chloro-N2-(2-isopropoxy-5-methyl-4-(piperidin-4-yl)phenyl)-N4-(2-(isopropylsufonyl)phenyl)pyrimidine-2,4-diamine]
Fraction unbound EN ([1]; individual patients 1, 2, 3, 5, 11 (resection 2–4 h)): 1.618% and 0.039% and 0.047% and 0.056%
Fraction unbound EN [1, 8]: 0.006% and 0.153% and 0.030%
Fraction unbound EN [1, 9]: 0.298% and 0.144%
Fraction unbound EN [1, 10]: 0.006%–1.6% and 0.051%
Fraction unbound NE ([1]; individual patients 5, 11 (resection 2–4 h)): 0.045% and 0.006%
Fraction unbound NE [1, 8]: 0.006% and 0.163% and 0.030%
Fraction unbound NE [1, 9]: 0.090% and 0.213%
Fraction unbound NE [1, 10]: 0.045% and 0.006%–0.21%
fraction unbound in the tumor relative to the median value ([1]; patient 1, breast cancer brain metastasis): approximately 30 fold
tolerability of presurgical ceritinib ([2]; 10-day presurgical course): well tolerated
severity of toxicities at least possibly related to ceritinib ([2]; CTCAE 4.0): minor (CTCAE 4.0 grades 1 and 2)
IC50 (FAK): 30 nM
maximally tolerated dose (MTD) [3]: 750 mg
disease control rate (DCR), intracranial [4]: High disease control rate
fraction unbound in human plasma (human plasma proteins): 1.4% and 0.6%–2.6%
intracranial disease control rate ([5]; ALKi-naïve patients (15/19)): 78.9%
intracranial disease control rate ([5]; ALKi-pretreated patients (49/75)): 65.3%
CSF concentration ([6]; individual patient 14, 23–25 h after 10th dose, 450 mg/day): 0.015 µM
CSF concentration ([6]; individual patients 7, 13, 6–8 h after 10th dose, 450 mg/day): 0.003 µM and 0.015 µM
CSF concentration [6, 11]: 0.022 µM
CSF concentration [6, 12]: 0.012 µM
Total drug tumor conc. EN [6, 13]: 17.770 nmol/mg and 28.484 nmol/mg and 58.893 nmol/mg
Unbound drug tumor conc. EN [6, 13]: 0.001 nmol/mg and 0.043 nmol/mg and 0.018 nmol/mg
Total drug tumor conc. EN [6, 14]: 18.340 nmol/mg and 43.715 nmol/mg
Unbound drug tumor conc. EN [6, 14]: 0.055 nmol/mg and 0.063 nmol/mg
Total drug tumor conc. EN [6, 11]: 46.954 nmol/mg
Unbound drug tumor conc. EN [6, 11]: 0.117 nmol/mg
Total drug tumor conc. EN [6, 12]: 36.100 nmol/mg
Unbound drug tumor conc. EN [6, 12]: 0.048 nmol/mg
unbound concentration in enhancing tumor ([6]; median): 48 nM
unbound concentration in nonenhancing tumor ([6]; median): 6 nM
Total drug tumor conc. NE [6, 15]: 36.351 nmol/mg and 1.259 nmol/mg
Unbound drug tumor conc. NE [6, 15]: 0.017 nmol/mg and BLQ
Total drug tumor conc. NE [6, 11]: 9.674 nmol/mg
Unbound drug tumor conc. NE [6, 11]: 0.008 nmol/mg
Total drug tumor conc. NE [6, 12]: 2.771 nmol/mg
Unbound drug tumor conc. NE [6, 12]: 0.006 nmol/mg
Css,max [7, 16]: 1279 nM
Tss,max [7, 16]: 6.1 h
Css,max [7, 17]: 1230 nM
Tss,max [7, 17]: 5.9 h
CL/F [7, 16]: 42.5 L/h
fluctuation between steady-state peak and trough plasma concentrations ([7]; total ceritinib, geometric mean): 1.4 fold
CL/F ([7]; total ceritinib, individual patients 1-3 (brain metastases), 750 mg/day fasted): 29.8 L/h and 66.9 L/h and 54.6 L/h
CL/F ([7]; total ceritinib, individual patients 5-14 (glioblastoma), 450 mg/day with food): 35.9 L/h and 39.8 L/h and 34.1 L/h and 34.7 L/h and 40.8 L/h and 37.8 L/h and 50.1 L/h
Css,max [7, 18]: 19 nM
Tss,max [7, 18]: 9.3 h
Css,max [7, 19]: 15 nM
Tss,max [7, 19]: 7.0 h
IC50 (IGF1R): 8 nM
